ChEMBL document CHEMBL1828623, “Overcoming hERG activity in the discovery of a series of 4-azetidinyl-1-aryl-cyclohexanes as CCR2 antagonists” (Bioorg Med Chem Lett, 2011)

Target: C-C chemokine receptor type 2 (Homo sapiens, UniProt P41597)
Test: Displacement of [125I]-MCP1 from CCR2 in human THP1 cells after 2 hrs by microplate scintillation and luminescence counting
Type: cell-based, THP-1
Method in brief: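 They were incubated with 0.5 nM ¹²⁵I-MCP-1 and varying test compound concentrations for 2 h at 30 °C. Cold MCP-1 defined nonspecific binding. Buffer-only blanks were subtracted and values compared with vehicle.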

Chain of C-C chemokine receptor type 2 (P41597 whole entry): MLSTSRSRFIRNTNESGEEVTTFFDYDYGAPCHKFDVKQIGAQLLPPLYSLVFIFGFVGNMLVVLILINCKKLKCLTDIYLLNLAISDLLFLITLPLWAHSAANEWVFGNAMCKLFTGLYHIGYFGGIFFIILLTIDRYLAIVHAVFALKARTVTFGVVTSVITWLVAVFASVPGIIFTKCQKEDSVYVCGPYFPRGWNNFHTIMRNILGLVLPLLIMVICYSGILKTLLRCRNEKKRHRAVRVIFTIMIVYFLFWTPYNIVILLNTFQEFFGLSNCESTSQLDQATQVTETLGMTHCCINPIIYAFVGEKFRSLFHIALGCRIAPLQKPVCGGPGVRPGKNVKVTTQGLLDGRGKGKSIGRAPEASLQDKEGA

Structure (SMILES) | IC50 [nM]
O=C(CNC(=O)c1cccc(C(F)(F)F)c1)NC1CN([C@H]2CC[C@](O)(c3cccnc3)CC2)C1 | 190
O=C(CNC(=O)c1cccc(C(F)(F)F)c1)NC1CN([C@H]2CC[C@@H](c3ccc4c(c3)OCO4)CC2)C1 | 5
O=C(CNC(=O)c1cccc(C(F)(F)F)c1)NC1CN([C@H]2CC[C@H](c3ccc4c(c3)OCO4)CC2)C1 | 1800
O=C(CNC(=O)c1cccc(C(F)(F)F)c1)NC1CN(C2CC=C(c3ccc4c(c3)OCO4)CC2)C1 (stereo not drawn) | 1000
O=C(CNC(=O)c1cccc(C(F)(F)F)c1)NC1CN(C2CCN(c3ccc4c(c3)OCO4)CC2)C1 | > 25000
O=C(CNC(=O)c1cccc(C(F)(F)F)c1)NC1CN([C@H]2CC[C@H](c3ccccc3)CC2)C1 | 35
O=C(CNC(=O)c1ccccc1)NC1CN([C@H]2CC[C@H](c3ccc4c(c3)OCO4)CC2)C1 | 390
O=C(CNC(=O)c1ccc(C(F)(F)F)cc1)NC1CN([C@H]2CC[C@H](c3ccc4c(c3)OCO4)CC2)C1 | 1200
COc1ccc([C@H]2CC[C@H](N3CC(NC(=O)CNC(=O)c4cccc(C(F)(F)F)c4)C3)CC2)cc1 | 10
O=C(CNC(=O)c1cccc(C(F)(F)F)c1)NC1CN([C@H]2CC[C@H](c3ccc(O)cc3)CC2)C1 | 21
O=C(CNC(=O)c1cccc(C(F)(F)F)c1)NC1CN([C@H]2CC[C@H](c3ccc(C(=O)O)cc3)CC2)C1 | 70
O=C(CNC(=O)c1cccc(C(F)(F)F)c1)NC1CN([C@H]2CC[C@H](c3ccc(N4CCCC4)cc3)CC2)C1 | 61
O=C(CNC(=O)c1cccc(C(F)(F)F)c1)NC1CN([C@H]2CC[C@H](c3ccc4[nH]cnc4c3)CC2)C1 | 27
O=C(CNC(=O)c1cccc(C(F)(F)F)c1)NC1CN([C@H]2CC[C@H](c3cccnc3)CC2)C1 | 45
COc1ccc([C@H]2CC[C@H](N3CC(NC(=O)CNC(=O)c4cccc(C(F)(F)F)c4)C3)CC2)cn1 | 7
COc1cnccc1[C@H]1CC[C@H](N2CC(NC(=O)CNC(=O)c3cccc(C(F)(F)F)c3)C2)CC1 | 32

Structure (SMILES) | IC50 [nM]
COc1cc([C@H]2CC[C@H](N3CC(NC(=O)CNC(=O)c4cccc(C(F)(F)F)c4)C3)CC2)ccn1 | 25
O=C(CNC(=O)c1cccc(C(F)(F)F)c1)NC1CN([C@H]2CC[C@H](c3ccc(O)cn3)CC2)C1 | 13
O=C(CNC(=O)c1cccc(C(F)(F)F)c1)NC1CN([C@H]2CC[C@H](c3ccncc3O)CC2)C1 | 52
Nc1ccc([C@H]2CC[C@H](N3CC(NC(=O)CNC(=O)c4cccc(C(F)(F)F)c4)C3)CC2)nc1 | 85
O=C(CNC(=O)c1cccc(C(F)(F)F)c1)NC1CN([C@H]2CC[C@](O)(c3ccc(F)cc3)CC2)C1 | 210
N#Cc1cccc([C@]2(O)CC[C@@H](N3CC(NC(=O)CNC(=O)c4cccc(C(F)(F)F)c4)C3)CC2)c1 | 410
COc1ccc([C@]2(O)CC[C@@H](N3CC(NC(=O)CNC(=O)c4cccc(C(F)(F)F)c4)C3)CC2)cc1 | 20
O=C(CNC(=O)c1cccc(C(F)(F)F)c1)NC1CN([C@H]2CC[C@](O)(c3ccc4c(c3)OCO4)CC2)C1 | 22
O=C(CNC(=O)c1cccc(C(F)(F)F)c1)NC1CN([C@H]2CC[C@](O)(c3ccc4c(c3)OCC4)CC2)C1 | 25
Cc1cccc(C)c1[C@]1(O)CC[C@@H](N2CC(NC(=O)CNC(=O)c3cccc(C(F)(F)F)c3)C2)CC1 | > 25000
N[C@]1(c2ccccc2)CC[C@H](N2CC(NC(=O)CNC(=O)c3cccc(C(F)(F)F)c3)C2)CC1 | 240
N#C[C@]1(c2ccccc2)CC[C@H](N2CC(NC(=O)CNC(=O)c3cccc(C(F)(F)F)c3)C2)CC1 | > 25000
O=C(CNC(=O)c1cccc(C(F)(F)F)c1)NC1CN([C@H]2CC[C@](C(=O)O)(c3ccccc3)CC2)C1 | > 25000
O=C(CNC(=O)c1cccc(C(F)(F)F)c1)NC1CN([C@H]2CC[C@](CO)(c3ccccc3)CC2)C1 | > 25000
O=C(CNC(=O)c1cccc(C(F)(F)F)c1)NC1CN(C2CCC(c3c[nH]c4ccccc34)CC2)C1 (mixture of isomers) | < 1000

Target: Voltage-gated inwardly rectifying potassium channel KCNH2 (Homo sapiens, UniProt Q12809)
Sequence (Q12809 whole entry): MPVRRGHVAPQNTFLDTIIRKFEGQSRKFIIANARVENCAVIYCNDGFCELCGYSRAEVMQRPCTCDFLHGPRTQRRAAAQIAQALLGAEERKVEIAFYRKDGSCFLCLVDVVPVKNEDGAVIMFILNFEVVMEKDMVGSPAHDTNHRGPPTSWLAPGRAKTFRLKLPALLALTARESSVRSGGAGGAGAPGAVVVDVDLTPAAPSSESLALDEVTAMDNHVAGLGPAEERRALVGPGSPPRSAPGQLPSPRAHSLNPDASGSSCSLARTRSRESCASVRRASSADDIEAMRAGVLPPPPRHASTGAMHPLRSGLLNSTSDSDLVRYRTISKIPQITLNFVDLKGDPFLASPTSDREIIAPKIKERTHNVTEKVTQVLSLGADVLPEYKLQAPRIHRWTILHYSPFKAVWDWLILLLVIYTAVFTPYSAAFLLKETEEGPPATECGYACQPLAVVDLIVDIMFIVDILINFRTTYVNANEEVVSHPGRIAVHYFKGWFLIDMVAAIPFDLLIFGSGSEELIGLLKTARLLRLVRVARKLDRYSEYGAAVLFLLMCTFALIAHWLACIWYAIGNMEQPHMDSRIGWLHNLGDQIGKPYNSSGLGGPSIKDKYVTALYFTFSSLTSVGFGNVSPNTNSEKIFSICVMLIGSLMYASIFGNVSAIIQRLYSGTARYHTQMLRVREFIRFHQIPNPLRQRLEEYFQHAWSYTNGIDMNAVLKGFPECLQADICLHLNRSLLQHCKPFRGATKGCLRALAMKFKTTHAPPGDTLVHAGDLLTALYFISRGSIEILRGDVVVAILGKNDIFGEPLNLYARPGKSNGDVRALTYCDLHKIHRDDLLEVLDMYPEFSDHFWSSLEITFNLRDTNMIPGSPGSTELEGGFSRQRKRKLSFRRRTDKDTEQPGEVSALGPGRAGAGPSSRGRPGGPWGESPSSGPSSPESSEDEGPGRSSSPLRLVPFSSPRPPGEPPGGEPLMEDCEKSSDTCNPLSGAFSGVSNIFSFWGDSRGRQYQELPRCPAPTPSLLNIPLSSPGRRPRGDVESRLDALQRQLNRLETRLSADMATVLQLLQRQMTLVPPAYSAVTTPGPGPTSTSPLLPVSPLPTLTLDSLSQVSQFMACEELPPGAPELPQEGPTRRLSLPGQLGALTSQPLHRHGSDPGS
Test: Displacement of [3H]astemizole from human ERG expressed in HEK293 cells after 1 hr

Structure (SMILES) | IC50 [nM]
O=C(CNC(=O)c1ccc(C(F)(F)F)cc1)NC1CN([C@H]2CC[C@H](c3ccc4c(c3)OCO4)CC2)C1 | 1500
O=C(CNC(=O)c1cccc(C(F)(F)F)c1)NC1CN(C2CCC(c3c[nH]c4ccccc34)CC2)C1 (mixture of isomers) | 2400
